# Data published in the RNAGym collection of RNA variant scans (doi:10.1101/gad.245936.114).
# Fewer inactive variants are shown than the library holds.
# B1: tRNA (parent)
# chain: CUCUCGGUAGCCAAGUUGGUUUAAGGCGCAAGACUUUAAUUUAUCACUACGAAAUCUUGAGAUCGGGCGUUCGACUCGCCCCCGGGAGAUUUUUUCCUCGAGCAA
# Variants of: B1
# Experiment: nonsense suppression (GFP-seq) (ratio to wild type); higher = more function; SUP4oc tRNA, yeast GFP reporter sort-seq
# Method in brief: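 Yeast were grown in raffinose/galactose medium with 80 mg/L adenine, each strain bearing a genome-integrated ochre-suppressor tRNA variant from a ~3% random-mutation library, a galactose-driven GFP ochre reporter, and RFP. After sorting into GFP/RFP bins, every bin was sequenced on an Illumina platform at phred ≥30. The GFPSEQ value, a measure of nonsense suppression, is the weighted bin median GFP/RFP relative to the unmutated parent tRNA, using each variant's estimated cell share per bin as the weight. Only variants with ≥100 reads and ≥30 cells were included.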
row,Variant,nonsense suppression
1,C11G A31U,≤ 0.026
2,A13C A23G A31U,≤ 0.026
3,G10U A30C U57C U63C,≤ 0.026
4,G10U A14U,0.19
5,A13C C68G G88A,≤ 0.026
6,A9U U21G U22C,≤ 0.026
7,C12G G15A G19U,≤ 0.026
8,C11G C12U G61C,≤ 0.026
9,A13C G88A,0.0766
10,C12U C82U,0.32
11,C12U A33C C80G,≤ 0.026
12,C11G A30U,≤ 0.026
13,G10A A24C G85U,≤ 0.026
14,C11U U22C,0.0289
15,C12U G61U,0.248
16,C11U G28A A33G,≤ 0.026
17,A9U U57G C77A G85A,≤ 0.026
18,A9U G66A,0.0305
19,G10U C27U C29A A60C U76G,≤ 0.026
20,G10A A60U C68A,≤ 0.026
21,C11U A33G A74C C83A,≤ 0.026
22,C12U U70A,0.048
23,C11G G26C,0.359
24,C11G A30G G67U,≤ 0.026

row,Variant,nonsense suppression
1,C11U C12A G88A,≤ 0.026
2,C12G C56G G65A A74U,≤ 0.026
3,G10A C11U C64U,≤ 0.026
4,C12G C27U,≤ 0.026
5,C12A G25C C68G,≤ 0.026
6,C11U A24U,0.031
7,C12G U16C A23G,0.207
8,C12G A14G A33G,≤ 0.026
9,C12A U35A C81G,≤ 0.026
10,C12G C68G G69U A89U,0.0702
11,A13C G18U G26A A31U,≤ 0.026
12,A13C C72U C81U,≤ 0.026
13,A13C C27A G61C C75G,≤ 0.026
14,C11G G15U G78C,≤ 0.026
15,G10C G26A G65A A87U,≤ 0.026
16,G10C U21A,≤ 0.026
17,C12A C34U,0.94
18,G10U C34G U63A C81U,≤ 0.026
19,A13C C68U,0.836
20,A13C,1.13
21,A9U U16A,0.13
22,A9U U16G,0.202
23,A13C G73A,0.394
24,A13C G73U,0.0412

row,Variant,nonsense suppression
1,G10C A54U,≤ 0.026
2,A9U G15A,0.0449
3,C12U A60U,0.723
4,C12U A60G,0.406
5,C11G G66A G69C,0.0424
6,C11U G61C,0.0829
7,C12U G25A,1.19
8,C12U G25U,0.192
9,C12U G25C,0.184
10,C12A G18U G66A U70C C77G C83U,≤ 0.026
11,C12U A23C G78C,≤ 0.026
12,C11U C56G G73C G78A C79G,≤ 0.026
13,C12U A31G C77G,≤ 0.026
14,C12U U55C,0.0665
15,C11U A30G A31U U35G G67C U76C,≤ 0.026
16,C11G C29G G61U,≤ 0.026
17,G10C G25C G61C U71A,≤ 0.026
18,A13C A30G,0.892
19,A9U C81U,0.0272
20,A9U C81A,≤ 0.026
21,G10C G15C U20G,≤ 0.026
22,C11U G26A U63C,0.212
23,C12U U20C,0.177
24,C12U U20G,0.455

row,Variant,nonsense suppression
1,C12U A24U U71G,≤ 0.026
2,G10U C27A G85A,0.159
3,C12U G78A,0.0268
4,C12U G78U,0.0326
5,A9U G61A C72A,≤ 0.026
6,A9U G73A,0.0814
7,G10C C56G U71G,≤ 0.026
8,C11U A31G C77G,≤ 0.026
9,G10A C64G,≤ 0.026
10,A13C G66C,≤ 0.026
11,C12U U21A A31G,0.214
12,C11U U70G C79A,≤ 0.026
13,C11A A13G,≤ 0.026
14,C12A A31G,0.0261
15,A9U G88A,0.0329
16,G10C C77U,≤ 0.026
17,G10C C77G,≤ 0.026
18,A13C G78A,0.208
19,A13C G28U,0.0283
20,A13C G28A,1.08
21,A13C G28C,0.794
22,C11A U63G,≤ 0.026
23,C12A G78A,0.045
24,C12A G18U U70C G88U,≤ 0.026

row,Variant,nonsense suppression
1,G10A C56U G73A,≤ 0.026
2,G10A C29G A54G,≤ 0.026
3,A13C A54G G73C,≤ 0.026
4,C11U G19U C64A,≤ 0.026
5,C11A C12A U17G U22G G66A U76C A89C,≤ 0.026
6,G10A U70C G78C A89C,≤ 0.026
7,G10C A24U A30G A33U U55A C80U,≤ 0.026
8,A9U G78A,0.0365
9,G10A C27U,≤ 0.026
10,C12U U22G,0.745
11,C11U G19A G25A C29U G59A,≤ 0.026
12,C11A G61A,0.22
13,C11G C72G,≤ 0.026
14,C12U C75G,1.23
15,C11A A33G C77A C81G,≤ 0.026
16,C12U G28U,0.0705
17,C12U G28A,0.51
18,C12U G85C,0.111
19,C12U G85U,0.0919
20,C12U G84U,0.117
21,C11U C29G,≤ 0.026
22,C12U A54C,0.0512
23,C12U A54U,0.229
24,C12U A54G,0.0372

row,Variant,nonsense suppression
1,C11U C68A U76C C83G,≤ 0.026
2,C11G C12A U35G U55C U76A G84U,≤ 0.026
3,C11G U63A U70G,≤ 0.026
4,G10U C77G,≤ 0.026
5,C11U G61C A87U,≤ 0.026
6,A13C A33U,0.0508
7,A9U G28U A62G U71G,≤ 0.026
8,C12A G32C U57G,≤ 0.026
9,A13C A31C U76A,≤ 0.026
10,A13C G18C U20G A31U,0.134
11,C12U,0.773
12,G10U U55C,0.0469
13,G10U C27A,0.119
14,C11U,≤ 0.026
15,C12U U17C,0.212
16,C11A U58A G69A,≤ 0.026
17,C12A G61C G66C,≤ 0.026
18,C12A C77A G86U,≤ 0.026
19,C11A G26C G66U,≤ 0.026
20,A9U G18C,≤ 0.026
21,C12U G19U U57C C77A A89U,≤ 0.026
22,C12G U21A G59U,≤ 0.026
23,G10U G18A C75U,≤ 0.026
24,C11A G66C,≤ 0.026

row,Variant,nonsense suppression
1,C12U A24U,0.118
2,G10C G73C A87U,≤ 0.026
3,C12U G88U,0.0717
4,G10C A13G G15A U57C,≤ 0.026
5,C12G G25C C75A,0.482
6,C11U G18A,≤ 0.026
7,G10U A54C G86C,≤ 0.026
8,C11U G84C A89C,≤ 0.026
9,C11U G66A,≤ 0.026
10,A13C G61U C68U,0.414
11,G10C C29G C79U,≤ 0.026
12,A9U G25U,≤ 0.026
13,C11G U35C A74U C82A,≤ 0.026
14,C11A G25C G61C,≤ 0.026
15,A13C C75A,1.09
16,A13C C75G,1.15
17,A13C C75U,1.09
18,C12U U35C,0.0352
19,C12U G78U G84C,≤ 0.026
20,G10A U21G G67C C79A,≤ 0.026
21,G10C U35A G66C G85U,≤ 0.026
22,C11U G78U,≤ 0.026
23,C11U A23G A31G U76A,≤ 0.026
